Assay results taken from ChEMBL document CHEMBL1123506, “Unsaturated heterocyclic amines as potent time-dependent inhibitors of dopamine beta-hydroxylase” (J Med Chem, 1986).
pKi: −log10 of the molar value.

Key:
[1] = The ratio of Kinetic constant K cat / Ki of Dopamine Beta-hydroxylase inhibitor.
How it was run: (§1)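 Bovine adrenal DBH, purified to homogeneity. Aliquots withdrawn at timed intervals and diluted into assay medium with 1 mM tyramine. Residual activity measured as octopamine formed, by reverse-phase HPLC with fluorescence detection. KI and kcat from Kitz–Wilson plot of t1/2 versus 1/I; kcat/KI calculated.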

Rattus norvegicus [2] = assay: Compound was evaluated for the antihypertensive activity against DBH in conscious spontaneously hypertensive rats at the 30 doses (mg/Kg i.p.) after 3hr.; format: functional
How it was run: (§2)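 Conscious spontaneously hypertensive rats received a single intraperitoneal dose; the paper's dose levels were 10, 30 and 100 mg/kg. Mean arterial blood pressure was monitored. Values are the maximal change in mmHg and the duration of the response in h. Groups were n = 4–6, reported as mean ± SD.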

[3] = molecular target: T1, Dopamine beta-hydroxylase (Bos taurus) (UniProt P15101); assay: Compound was determined for the kinetic constant against Dopamine beta hydroxylase purified from beef adrenals, catalytic constant (kcat); how it was run: as §1
T1 sequence (whole entry): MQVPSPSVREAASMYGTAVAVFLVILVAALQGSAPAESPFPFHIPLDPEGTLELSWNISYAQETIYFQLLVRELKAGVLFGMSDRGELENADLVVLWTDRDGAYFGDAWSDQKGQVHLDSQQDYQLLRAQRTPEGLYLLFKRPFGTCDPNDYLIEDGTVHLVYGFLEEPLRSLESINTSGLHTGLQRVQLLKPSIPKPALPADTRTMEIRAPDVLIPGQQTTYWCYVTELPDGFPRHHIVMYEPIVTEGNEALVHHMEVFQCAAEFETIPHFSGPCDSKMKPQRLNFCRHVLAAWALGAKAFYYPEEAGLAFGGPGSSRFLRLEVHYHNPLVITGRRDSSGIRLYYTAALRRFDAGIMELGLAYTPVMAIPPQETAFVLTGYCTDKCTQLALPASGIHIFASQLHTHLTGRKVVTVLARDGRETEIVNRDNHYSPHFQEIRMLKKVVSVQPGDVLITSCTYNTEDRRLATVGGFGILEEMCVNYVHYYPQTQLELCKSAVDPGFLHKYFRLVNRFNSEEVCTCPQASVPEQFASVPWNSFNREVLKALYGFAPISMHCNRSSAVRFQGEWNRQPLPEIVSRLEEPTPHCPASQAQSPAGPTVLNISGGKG

[4] = molecular target: T2, Dopamine beta-hydroxylase (Bos taurus, UniProt P15101); assay: Compound was determined for the kinetic constant against Dopamine beta hydroxylase purified from beef adrenals, inhibitory constant (Ki); how it was run: as §1
T2 sequence (P15101 whole entry): T1 sequence (whole entry)

Rattus norvegicus [5] = assay: Compound was evaluated for the antihypertensive activity against DBH in conscious spontaneously hypertensive rats at the 30 doses (mg/Kg ip) after >1h. (MBP= mean arterial blood pressure); format: functional, Artery
How it was run: (§3)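 Conscious spontaneously hypertensive rats dosed intraperitoneally at 10, 30 or 100 mg/kg, n = 4–6 per group. Read-out is maximal change in mean arterial blood pressure (mmHg, mean ± SD), with duration of response in hours.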

Rattus norvegicus [6] = assay: Compound was evaluated for the antihypertensive activity against DBH in conscious spontaneously hypertensive rats at the 100 doses (mg/Kg ip). (MBP= mean arterial blood pressure)
Rattus norvegicus [7] = assay: Compound was evaluated for the antihypertensive activity against DBH in conscious spontaneously hypertensive rats at the 100 doses (mg/Kg ip) after 79h.; format: functional; how it was run: as §3
Rattus norvegicus [8] = assay: Compound was evaluated for the antihypertensive activity against DBH in conscious spontaneously hypertensive rats at the 10 doses (mg/Kg ip) after 1h.; format: functional; how it was run: as §3
Rattus norvegicus [9] = assay: Compound was evaluated for the antihypertensive activity against DBH in conscious spontaneously hypertensive rats at the 30 doses (mg/Kg ip) after 30h.; format: functional; how it was run: as §3
Rattus norvegicus [10] = assay: Compound was evaluated for the antihypertensive activity against DBH in conscious spontaneously hypertensive rats at the 30 doses (mg/Kg ip) after 9 hr (MBP= mean arterial blood pressure); format: functional, Artery; how it was run: as §2
Rattus norvegicus [11] = assay: Compound was evaluated for the antihypertensive activity against DBH in conscious spontaneously hypertensive rats at the 100 doses (mg/Kg ip) after 3h.; format: functional; how it was run: as §3
Rattus norvegicus [12] = assay: Compound was evaluated for the antihypertensive activity against DBH in conscious spontaneously hypertensive rats at the 30 doses (mg/Kg ip) after 6h.; format: functional; how it was run: as §3
Rattus norvegicus [13] = assay: Compound was evaluated for the antihypertensive activity against DBH in conscious spontaneously hypertensive rats at the 30 doses (mg/Kg ip) after 43h.; format: functional; how it was run: as §3
Rattus norvegicus [14] = assay: Compound was evaluated for the antihypertensive activity against DBH in conscious spontaneously hypertensive rats at the 100 doses (mg/Kg ip) after 70h.; format: functional; how it was run: as §3
Rattus norvegicus [15] = assay: Compound was evaluated for the antihypertensive activity against DBH in conscious spontaneously hypertensive rats at the 30 doses (mg/Kg ip) after 1h.; format: functional; how it was run: as §3
Rattus norvegicus [16] = assay: Compound was evaluated for the antihypertensive activity against DBH in conscious spontaneously hypertensive rats at the 100 doses (mg/Kg ip) after 2 hr.; format: functional; how it was run: as §3

Structure (SMILES)	k cat/Ki [1] [M⁻¹ s⁻¹]	k cat [3]	pKi [4]	also measured
NCC#Cc1ccccc1	55.5	0.07 -1/min	4.68	Max MBP (Rattus norvegicus [2]): -13 mmHg
C=C(CNC)c1cccs1	0.733	0.00163 s⁻¹	2.67	Max MBP (Rattus norvegicus [5]): -23 mmHg; Max MBP (Rattus norvegicus [6]): -16 mmHg
C=C(c1cccs1)C(C)N (stereo unspecified)	2.68	0.000967 s⁻¹	3.44	Max MBP (Rattus norvegicus [10]): -16 mmHg
CC#Cc1ccccc1	0.1	0.06 -1/min	1.70	

Further lines, with some results ahead:

k cat/Ki [1] [M⁻¹ s⁻¹]	k cat [3]	pKi [4]	Structure (SMILES)	also measured
0.05	0.04 -1/min	1.89	C=C(CN)c1ccccc1	
5.28	0.13 -1/min	3.39	C=C(CN)c1ccco1	Max MBP (Rattus norvegicus [7]): -69 mmHg; Max MBP (Rattus norvegicus [8]): -10 mmHg; Max MBP (Rattus norvegicus [9]): -26 mmHg
5.57	0.077 -1/min	3.64	C=C(CN)c1ccoc1	Max MBP (Rattus norvegicus [11]): -21 mmHg; Max MBP (Rattus norvegicus [12]): -20 mmHg
59	0.124 -1/min	4.46	C=C(CN)c1cccs1	Max MBP (Rattus norvegicus [13]): -36 mmHg; Max MBP (Rattus norvegicus [14]): -34 mmHg; Max MBP (Rattus norvegicus [8]): -19 mmHg
4.28	0.147 -1/min	3.24	C=C(CN)c1ccsc1	Max MBP (Rattus norvegicus [15]): -18 mmHg; Max MBP (Rattus norvegicus [16]): -54 mmHg
